The target in series [1] is T1, Alpha-1D adrenergic receptor (Homo sapiens, UniProt P25100).
T1 sequence (P25100 whole entry): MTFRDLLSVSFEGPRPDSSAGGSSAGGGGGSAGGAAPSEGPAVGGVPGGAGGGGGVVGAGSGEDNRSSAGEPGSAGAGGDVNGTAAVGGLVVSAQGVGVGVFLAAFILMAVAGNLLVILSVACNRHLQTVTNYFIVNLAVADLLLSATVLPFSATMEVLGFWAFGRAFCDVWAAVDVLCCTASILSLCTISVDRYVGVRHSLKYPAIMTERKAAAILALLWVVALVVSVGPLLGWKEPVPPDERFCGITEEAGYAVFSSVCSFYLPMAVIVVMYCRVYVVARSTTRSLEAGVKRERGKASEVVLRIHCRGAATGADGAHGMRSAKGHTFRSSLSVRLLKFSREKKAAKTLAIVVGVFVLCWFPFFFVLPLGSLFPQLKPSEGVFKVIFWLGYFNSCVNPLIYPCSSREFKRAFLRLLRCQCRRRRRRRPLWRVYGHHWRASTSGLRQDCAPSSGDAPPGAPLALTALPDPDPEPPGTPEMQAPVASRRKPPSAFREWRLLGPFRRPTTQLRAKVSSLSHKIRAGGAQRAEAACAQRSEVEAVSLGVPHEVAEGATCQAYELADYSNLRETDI
Kind of series: Displacement of 7-methoxy-[3H]-prazosin from human alpha1D adrenergic receptor expressed in CHO-K1 cell membranes incubated for 60 mins by liquid scintillation counting analysis. In a few lines: (§1)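 CHO-K1 stable-line membranes (10 µg protein), 2.5 nmol/L ligand, Tris-HCl pH 7.5 with MgCl2, EDTA and 0.5% BSA, 12 compound concentrations, room temperature. Filtered and counted; nonspecific binding with 10 µmol/L phentolamine. IC50 by logistic regression, converted to Ki by Cheng-Prusoff with Kd 0.93 (α1A), 0.35 (α1B), 0.26 (α1D) nmol/L. Triplicate mean, 95% CI.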

Series [2] has as its target T2, Alpha-1A adrenergic receptor (Homo sapiens, UniProt P35348).
T2 sequence (P35348 whole entry): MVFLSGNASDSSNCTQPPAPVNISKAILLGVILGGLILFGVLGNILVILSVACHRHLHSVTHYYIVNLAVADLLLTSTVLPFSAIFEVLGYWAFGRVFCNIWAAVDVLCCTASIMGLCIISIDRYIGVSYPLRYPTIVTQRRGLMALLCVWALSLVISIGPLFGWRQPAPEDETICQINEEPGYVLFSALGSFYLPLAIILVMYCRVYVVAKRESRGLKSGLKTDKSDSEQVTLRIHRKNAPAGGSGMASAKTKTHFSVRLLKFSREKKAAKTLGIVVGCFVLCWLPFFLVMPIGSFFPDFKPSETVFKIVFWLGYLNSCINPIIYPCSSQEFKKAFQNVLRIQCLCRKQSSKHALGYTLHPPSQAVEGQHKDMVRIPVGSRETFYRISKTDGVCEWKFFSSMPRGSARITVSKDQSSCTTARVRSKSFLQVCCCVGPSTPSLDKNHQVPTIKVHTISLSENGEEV
Kind of series: Displacement of 7-methoxy-[3H]-prazosin from human alpha1A adrenergic receptor expressed in CHO-K1 cell membranes incubated for 60 mins by liquid scintillation counting analysis. In a few lines:
as §1

In series [3] the target is T3, Alpha-1B adrenergic receptor (Homo sapiens, UniProt P35368).
T3 sequence (P35368 whole entry): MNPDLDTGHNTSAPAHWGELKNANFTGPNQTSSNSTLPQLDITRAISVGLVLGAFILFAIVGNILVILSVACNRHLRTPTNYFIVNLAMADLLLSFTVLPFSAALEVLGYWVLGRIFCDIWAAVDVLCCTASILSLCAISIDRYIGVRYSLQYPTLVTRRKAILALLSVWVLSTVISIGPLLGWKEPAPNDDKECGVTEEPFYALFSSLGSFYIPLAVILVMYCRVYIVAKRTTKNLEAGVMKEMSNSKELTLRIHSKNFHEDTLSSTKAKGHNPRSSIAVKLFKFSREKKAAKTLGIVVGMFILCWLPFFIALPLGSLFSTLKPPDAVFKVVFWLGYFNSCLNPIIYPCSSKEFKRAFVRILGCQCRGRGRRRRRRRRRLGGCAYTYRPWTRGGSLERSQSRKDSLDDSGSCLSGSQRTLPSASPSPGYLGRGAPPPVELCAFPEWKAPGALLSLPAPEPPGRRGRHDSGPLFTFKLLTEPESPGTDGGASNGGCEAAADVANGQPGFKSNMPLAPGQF
The series is described as follows: Displacement of 7-methoxy-[3H]-prazosin from human alpha1B adrenergic receptor expressed in CHO-K1 cell membranes incubated for 60 mins by liquid scintillation counting analysis. In a few lines:
as §1

The target of series [4] is T4, 5-hydroxytryptamine receptor 1A (Homo sapiens, UniProt P08908).
T4 sequence (P08908 whole entry): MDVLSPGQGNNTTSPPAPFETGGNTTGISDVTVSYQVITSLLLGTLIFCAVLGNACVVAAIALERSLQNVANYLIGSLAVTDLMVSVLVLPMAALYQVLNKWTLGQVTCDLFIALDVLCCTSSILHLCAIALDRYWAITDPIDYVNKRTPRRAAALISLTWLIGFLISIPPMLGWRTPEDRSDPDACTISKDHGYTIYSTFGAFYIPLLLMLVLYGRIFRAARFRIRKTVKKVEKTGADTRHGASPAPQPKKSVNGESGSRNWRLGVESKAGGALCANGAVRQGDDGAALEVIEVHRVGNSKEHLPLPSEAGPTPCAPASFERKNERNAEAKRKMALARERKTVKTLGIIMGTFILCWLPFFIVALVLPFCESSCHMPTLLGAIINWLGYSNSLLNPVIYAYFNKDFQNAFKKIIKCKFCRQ
Kind of series: Inhibition of 5-HT 1A receptor (unknown origin).

Series [5] deals with Voltage-gated inwardly rectifying potassium channel KCNH2 (Homo sapiens, UniProt Q12809). The series is described as follows: Inhibition of human ERG channel expressed in CHO cells assessed as peak tail current at 10 uM incubated for 5 mins by patch-clamp assay. The following applies: cho, 5 min, 10 µM. It counts as cell-based. In a few lines:
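CHO cells stably expressing hERG, grown at 32 °C, 5% CO2 in Ham's F-12 with 10% FBS and 500 µg/mL Geneticin. Population patch clamp with PBS (Ca/Mg) outside, KCl/MgCl2/EGTA/HEPES pH 7.3 inside, amphotericin B perforation. Holding −80 mV, step to 40 mV 2 s, then −50 mV 2 s. Peak tail current taken before and after 5 min compound exposure, inhibition = 100 − post/pre×100, n = 3 or 4.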
A general note: The patch-clamp technique gives a direct electrical read-out from membranes.

In another series the target is CYP3A4 (Homo sapiens, UniProt P08684). The series is described as follows: Reversible inhibition of CYP3A4 in human liver microsomes at 10 uM using midazolam as substrate incubated for 10 mins by LC/MS/MS analysis. It counts as ADME. Particulars: probe midazolam. In a few lines:
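Midazolam incubated with 0.1 mg/mL microsomes and test compound at 37 °C. Stopped with acetonitrile/water and centrifuged. 1'-Hydroxymidazolam peak measured in the supernatant.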
(Microsomes from liver hold many membrane-bound enzymes, among them those of drug oxidation.)

Series [6] is described as follows: Clearance in human liver microsomes at 1 uM after 15 to 30 mins by LC/MS/MS analysis. The following applies: read-out: CLH. It counts as ADME. In a few lines:
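Incubated with 0.2 mg/mL microsomal protein in 50 mM potassium phosphate, pH 7.4. Reaction started with an NADPH-generating system (MgCl2, glucose-6-phosphate, β-NADP+, G6P dehydrogenase). Stopped with acetonitrile at 15 and 30 min, then analysed for remaining compound. Metabolic velocity taken as the slope of the concentration-time plot.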

The nature of series [7]: Permeability of compound at pH 7.4 by PAMPA. It counts as ADME. Particulars: read-out: permeability.

Bounds are passed on as bounds.

Sequence of CYP3A4 (P08684 whole entry): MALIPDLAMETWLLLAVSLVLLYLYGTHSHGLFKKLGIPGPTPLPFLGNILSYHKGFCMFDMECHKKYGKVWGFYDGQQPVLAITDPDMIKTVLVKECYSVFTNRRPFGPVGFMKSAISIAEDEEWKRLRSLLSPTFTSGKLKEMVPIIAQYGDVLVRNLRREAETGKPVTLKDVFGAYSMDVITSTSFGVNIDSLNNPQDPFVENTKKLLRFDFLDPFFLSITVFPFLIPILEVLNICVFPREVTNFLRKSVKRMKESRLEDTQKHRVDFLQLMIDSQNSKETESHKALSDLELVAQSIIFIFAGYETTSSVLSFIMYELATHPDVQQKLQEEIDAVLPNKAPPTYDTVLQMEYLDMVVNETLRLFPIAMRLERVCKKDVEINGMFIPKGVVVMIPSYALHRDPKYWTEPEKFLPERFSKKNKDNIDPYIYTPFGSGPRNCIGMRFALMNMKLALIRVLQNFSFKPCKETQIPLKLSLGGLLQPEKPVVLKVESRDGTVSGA
Sequence of Voltage-gated inwardly rectifying potassium channel KCNH2 (Q12809 whole entry): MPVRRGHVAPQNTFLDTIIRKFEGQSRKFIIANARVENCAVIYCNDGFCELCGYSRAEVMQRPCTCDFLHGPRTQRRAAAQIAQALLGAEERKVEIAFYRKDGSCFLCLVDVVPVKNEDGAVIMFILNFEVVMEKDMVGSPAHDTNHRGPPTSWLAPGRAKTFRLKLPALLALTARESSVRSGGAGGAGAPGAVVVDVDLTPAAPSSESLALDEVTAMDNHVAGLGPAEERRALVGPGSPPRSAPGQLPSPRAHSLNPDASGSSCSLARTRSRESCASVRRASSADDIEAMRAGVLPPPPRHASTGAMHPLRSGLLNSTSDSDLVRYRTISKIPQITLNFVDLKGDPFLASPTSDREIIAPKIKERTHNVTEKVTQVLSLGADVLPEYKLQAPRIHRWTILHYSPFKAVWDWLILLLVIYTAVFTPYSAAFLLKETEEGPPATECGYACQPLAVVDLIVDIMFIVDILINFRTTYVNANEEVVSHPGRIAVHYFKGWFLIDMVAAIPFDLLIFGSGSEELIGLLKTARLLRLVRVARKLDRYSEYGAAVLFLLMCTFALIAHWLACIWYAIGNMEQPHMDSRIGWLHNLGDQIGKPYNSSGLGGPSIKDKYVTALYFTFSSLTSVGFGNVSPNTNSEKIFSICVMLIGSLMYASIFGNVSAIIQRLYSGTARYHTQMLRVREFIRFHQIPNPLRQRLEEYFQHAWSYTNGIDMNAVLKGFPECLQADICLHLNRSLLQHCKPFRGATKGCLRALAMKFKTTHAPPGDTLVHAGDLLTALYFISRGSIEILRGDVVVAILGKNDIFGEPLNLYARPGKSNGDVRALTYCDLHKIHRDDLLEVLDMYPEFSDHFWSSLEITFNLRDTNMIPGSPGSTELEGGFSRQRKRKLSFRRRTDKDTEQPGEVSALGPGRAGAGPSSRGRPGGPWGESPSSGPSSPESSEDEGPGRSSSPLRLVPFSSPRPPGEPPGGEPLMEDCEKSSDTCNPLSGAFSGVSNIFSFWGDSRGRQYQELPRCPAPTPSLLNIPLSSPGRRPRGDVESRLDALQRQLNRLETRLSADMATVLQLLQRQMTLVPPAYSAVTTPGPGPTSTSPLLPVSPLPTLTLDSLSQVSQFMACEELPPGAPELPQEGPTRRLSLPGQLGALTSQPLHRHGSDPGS

By Ki is commonly meant the equilibrium dissociation constant of an inhibitor or competing ligand from its target. The IC50 is the concentration that inhibits the measured activity by half. Read a high IC50 as a need for much substance. As to `N=c1c(C(N)=O)cc(Cl)cn1Cc1ccccc1`, the Ki in series [1] is 30 nM; in series [2], above 2700 nM; in series [3], above 1200 nM. The compound also returned a half-maximal inhibitory concentration (IC50) in series [4] above 1000 nM.

As a reminder, the inhibition is the change of the read-out against control, counted positive when it falls. Regarding `Cl.N=c1c(C(N)=O)cc(Cl)cn1Cc1cccc(Cl)c1`, the “inhibition (INH)” value in series [5] is on record as 47%. In addition, the inhibition at 10 min, 10 µM against CYP3A4 is -1.6%. In addition, the microsomal CLint at 1 µM in series [6] came to 3 µL/min/mg. Besides, the Papp in series [7] amounted to 11.6 ×10⁻⁶ cm/s.

Source of the values: ChEMBL document CHEMBL3797060, “Discovery of 5-Chloro-1-(5-chloro-2-(methylsulfonyl)benzyl)-2-imino-1,2-dihydropyridine-3-carboxamide (TAK-259) as a Novel, Selective, and Orally Active α1D Adrenoceptor Antagonist with Antiurinary Frequency Effects: Reducing Human Ether-a-go-go-Related Gene (hERG) Liabilities” (J Med Chem, 2016).
